According to paper PMC9064899 (The FEBS journal, 2021):
Positions count from the first letter of the chain named.

Tests used:
UBIAD1 D112G = target: T1, UBIAD1 D112G (Homo sapiens, UniProt Q9Y5Z9, D112G); assay: Cell-based UBIAD1 functional assay
T1 sequence (Q9Y5Z9 1-338 D112G): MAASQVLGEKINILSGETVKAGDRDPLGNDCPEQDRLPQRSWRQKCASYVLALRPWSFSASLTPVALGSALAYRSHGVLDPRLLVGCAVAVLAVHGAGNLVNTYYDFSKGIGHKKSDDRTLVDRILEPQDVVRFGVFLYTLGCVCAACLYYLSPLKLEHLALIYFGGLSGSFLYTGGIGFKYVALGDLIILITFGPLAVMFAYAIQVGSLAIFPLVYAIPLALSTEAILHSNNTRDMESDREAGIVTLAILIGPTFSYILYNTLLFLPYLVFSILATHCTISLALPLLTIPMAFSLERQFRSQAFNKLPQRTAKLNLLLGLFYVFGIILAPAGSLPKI
Procedure, shortened: (§1)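 Wild-type or mutant human UBIAD1 in pCI-neo was transiently transfected into Ubiad1-knockout FIXgla-PC/HEK293 cells (DMEM/F12, 10% FBS). […] After 24 h, carboxylated FIXgla-PC in the medium was measured by ELISA. Activity was normalized to wild type (100%), and EC50 came from a curve fit. Mean ± SD, n=3 independent experiments.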

UBIAD1 D240A = target: T2, UBIAD1 D240A (Homo sapiens, UniProt Q9Y5Z9, D240A); assay: Cell-based UBIAD1 functional assay
T2 sequence (Q9Y5Z9 1-338 D240A): T1 sequence (Q9Y5Z9 1-338 D112G) with G112D, D240A
Procedure, shortened: as §1

CC1=CC(=O)c2ccccc2C1=O [vitamin K3, menadione]
EC50 (UBIAD1 D112G): 5.1 ± 0.8 nM | Vitamin K-dependent carboxylation Activity ± SD (UBIAD1 D112G; D112G, 1 μM vitamin K3): 104.8 ± 3% | EC50 (UBIAD1 D240A): 64 ± 10.5 nM | Vitamin K-dependent carboxylation Activity ± SD (UBIAD1 D240A; D240A, 1 μM vitamin K3): 85.6 ± 1.4%
